Key:
FM3A = assay: Inhibition of proliferation of Murine mammary carcinoma (FM3A) cells was measured; format: functional; conditions: Mus musculus, read-out: ID50 (the source's name)
[1] = (§1) Minimum cytotoxic concentration required to cause a microscopically detectable alteration of normal cell morphology; format: functional
Semliki Forest virus = assay: Minimum inhibitory concentration required to reduce virus induced forest virus in Vero B cell cultures; format: functional
MOLT-4F = assay: Inhibition of proliferation of Human T Lymphoblast (Molt/4F) cells was measured; format: functional; conditions: read-out: ID50 (the source's name)
P388 = assay: Percent inhibition of proliferation of Murine Leukemia (P388) cells was measured; format: functional, Mus musculus; set-up: concentration or dose not given beside the values
Method in brief: (§2)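 Mouse leukemia L1210 cells were grown in McCoy's 5A medium and P388D1 cells in Fischer's medium, each with 10% fetal calf serum. Compounds were dissolved in water, or sonicated and given as a suspension if poorly soluble. Cells were seeded at 1×10^5 per well and grown 72 h at 37 °C in 5% CO2. Viability was read by MTT formazan optical density at 570 nm (reference 630 nm).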

[2] = tested on: Vesicular stomatitis virus; assay: Minimum inhibitory concentration required to reduce virus induced cytopathogenicity by 50% against Vesicular stomatitis virus in HeLa cell cultures; format: functional
Raji = assay: Inhibition of proliferation of Human B Lymphoblast (Raji) cells was measured; format: functional; conditions: read-out: ID50 (the source's name)
Human alphaherpesvirus 1 = assay: Minimum inhibitory concentration required to reduce virus induced cytopathogenicity by 50% against herpes simplex-1 virus in rabbit primary kidney cell cultures; format: functional
Coxsackievirus B4 [3] = assay: Minimum inhibitory concentration required to reduce virus induced cytopathogenicity by 50% against Coxsackie type B4 virus in Vero B cell cultures; format: functional; conditions: Enterovirus B
[4] = Minimum inhibitory concentration required to reduce virus induced cytopathogenicity by 50% against para influenza virus in WI-38 cell cultures; format: functional
L1210 [5] = assay: Inhibition of proliferation of Murine Leukemia (L1210) cells was measured; format: functional; conditions: Mus musculus, read-out: ID50 (the source's name)
L1210 [6] = assay: Percent inhibition of proliferation of Murine Leukemia (L1210) cells was measured; format: functional, Mus musculus; set-up: concentration or dose not given beside the values; method in brief: as §2
[7] = tested on: Mammalian orthoreovirus 1; assay: Minimum inhibitory concentration required to reduce virus induced cytopathogenicity by 50% against Reo-1 virus in WI-38 cell cultures; format: functional
[8] = as §1; format: functional; remark: listed apart in the source
Human rhinovirus 1A = assay: Minimum inhibitory concentration required to reduce virus induced cytopathogenicity by 50% against rhino-1A virus in WI-38 cell cultures; format: functional
rhinovirus A9 = assay: Minimum inhibitory concentration required to reduce virus induced cytopathogenicity by 50% against rhino-9 virus in WI-38 cell cultures; format: functional; conditions: Rhinovirus A
Human alphaherpesvirus 2 = assay: Minimum inhibitory concentration required to reduce virus induced cytopathogenicity by 50% against herpes simplex-2 virus in rabbit primary kidney cell cultures; format: functional
Sindbis virus = assay: Minimum inhibitory concentration required to reduce virus induced cytopathogenicity by 50% against sindbis virus in Vero B cell cultures; format: functional
Coxsackievirus B4 [9] = assay: Minimum inhibitory concentration required to reduce virus induced cytopathogenicity by 50% against Coxsackie type B4 virus in HeLa cell cultures; format: functional; conditions: Enterovirus B
Poliovirus 1 = assay: Minimum inhibitory concentration required to reduce virus induced cytopathogenicity by 50% against polio type 1 virus in HeLa cell cultures; format: functional; conditions: Enterovirus C
NAMALVA = assay: Inhibition of proliferation of Human B Lymphoblast (Namalva) cells was measured; format: functional; conditions: read-out: ID50 (the source's name)
Hepatoma cell line = assay: Inhibition of proliferation of Human hepatoma cells was measured; format: functional; conditions: read-out: ID50 (the source's name)

Row | SMILES | IC50 (FM3A) | MCC [1] | MIC (Semliki Forest virus) | IC50 (MOLT-4F) | Inhibition (P388) | MIC [2] | IC50 (Raji) | MIC (Human alphaherpesvirus 1) | MIC (Coxsackievirus B4 [3]) | MIC [4] | IC50 (L1210 [5]) | Inhibition (L1210 [6]) | MIC [7] | MCC [8] | MIC (Human rhinovirus 1A) | MIC (rhinovirus A9) | MIC (Human alphaherpesvirus 2) | MIC (Sindbis virus) | MIC (Coxsackievirus B4 [9]) | MIC (Poliovirus 1) | other results
1 | Cl.Cn1cc(NC(=O)c2cc(NC(=O)C(Cl)(Cl)Cl)cn2C)cc1C(=O)NCCC(=N)N | > 100 µg/mL | > 100 µg/mL | > 100 µg/mL | 84.3 µg/mL | 55% | > 40 µg/mL | 68.7 µg/mL | > 100 µg/mL | > 100 µg/mL | > 100 µg/mL | 30.5 µg/mL | 28% | > 40 µg/mL | > 200 µg/mL | > 40 µg/mL | > 40 µg/mL | > 100 µg/mL | > 100 µg/mL | > 40 µg/mL | > 40 µg/mL | 
2 | Cl.Cn1cc(NC(=O)c2cc(NC(=O)CCl)cn2C)cc1C(=O)NCCC(=N)N | 13.3 µg/mL | ≥ 100 µg/mL | > 100 µg/mL | 28.7 µg/mL | 38% | > 200 µg/mL | 3.09 µg/mL | 70 µg/mL | > 100 µg/mL | > 100 µg/mL | 8.7 µg/mL | 29% | > 100 µg/mL |  |  |  | 70 µg/mL | > 100 µg/mL | > 100 µg/mL | > 100 µg/mL | IC50 (NAMALVA): 5.3 µg/mL; IC50 (Hepatoma cell line): 3.63 µg/mL
3 | Cl.Cn1cc(NC(=O)c2cc(NC(=O)CF)cn2C)cc1C(=O)NCCC(=N)N | ≥ 100 µg/mL | > 200 µg/mL | > 200 µg/mL | 32.3 µg/mL | 0% | 100 µg/mL | 33.1 µg/mL | 150 µg/mL | > 200 µg/mL | > 40 µg/mL | 40.3 µg/mL | 0% | > 100 µg/mL | > 100 µg/mL | > 200 µg/mL | > 200 µg/mL | 100 µg/mL | > 200 µg/mL |  |  | IC50 (NAMALVA): 32.3 µg/mL
4 | Cl.Cn1cc(NC(=O)c2cc(NC(=O)CCCCl)cn2C)cc1C(=O)NCCC(=N)N | 74.1 µg/mL | > 200 µg/mL |  | > 100 µg/mL | 0% | > 400 µg/mL | > 100 µg/mL | 300 µg/mL |  |  | > 100 µg/mL | 0% |  | > 200 µg/mL |  |  | 150 µg/mL |  |  |  | 
5 | Cl.Cl.Cn1cc(NC(=O)c2cc(NC(=O)c3cc(NC=O)cn3C)cn2C)cc1C(=O)NCCC(=N)N | 30.6 µg/mL | > 200 µg/mL | > 200 µg/mL | 28.4 µg/mL |  | > 100 µg/mL | 23.7 µg/mL | 70 µg/mL | > 200 µg/mL | > 200 µg/mL | 27.1 µg/mL |  | > 200 µg/mL | > 200 µg/mL |  |  | 70 µg/mL | > 200 µg/mL |  |  | IC50 (NAMALVA): 22.5 µg/mL; IC50 (Hepatoma cell line): 54.7 µg/mL
6 | Cl.Cn1cc(NC(=O)c2cc(NC(=O)C3CC3)cn2C)cc1C(=O)NCCC(=N)N | > 100 µg/mL | 100 µg/mL | > 100 µg/mL | 7.8 µg/mL | 8% | > 100 µg/mL | 26.7 µg/mL | 20 µg/mL | > 100 µg/mL | > 100 µg/mL | > 100 µg/mL | 3% | > 100 µg/mL | > 200 µg/mL | > 40 µg/mL | 20 µg/mL | 40 µg/mL | > 100 µg/mL |  |  | 
7 | CC[N+](CC)(CC)CC.Cn1cc(NC(=O)c2cc(NC(=O)C(Cl)Cl)cn2C)cc1C(=O)NCCC(=N)N.O=S(=O)([O-])O | > 100 µg/mL | 200 µg/mL | > 100 µg/mL | 27.2 µg/mL | 28% | > 200 µg/mL | 24.1 µg/mL | 70 µg/mL | > 40 µg/mL | > 100 µg/mL | > 100 µg/mL | 13% | > 200 µg/mL | > 200 µg/mL | 40 µg/mL | 40 µg/mL | 70 µg/mL | > 100 µg/mL | > 100 µg/mL | > 100 µg/mL | 
8 | Cl.Cl.Cn1cc(NC(=O)c2cc(NC(=O)CNC(=N)N)cn2C)cc1C(=O)NCCC(=N)N [CONGOCIDINE] |  | > 400 µg/mL | > 200 µg/mL | > 100 µg/mL |  | > 10 µg/mL |  | > 10 µg/mL | > 200 µg/mL | > 100 µg/mL |  |  | > 200 µg/mL |  |  |  | > 10 µg/mL | > 200 µg/mL |  |  | IC50 (Hepatoma cell line): 44.7 µg/mL

Reference: ChEMBL document CHEMBL1124029, “Novel DNA groove binding alkylators: design, synthesis, and biological evaluation” (1988)
